# An excerpt weighted towards active compounds, which were near 2.1% of everything screened.
# m-calpain inh – inhibitors of pig calpain II, primary screen, biochemical, fluorogenic peptide substrate, 1536-well | purified calpain II, 30 min | inhibition, % at 16 µM | 220,000 compounds, 0.37% hits;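 active = inhibition above about 50%, limit read from the data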
# Runt-SMMHC FRET – inhibitors of RUNX1 Runt–CBFb-SMMHC binding, primary screen, biochemical, FRET, Cerulean-Runt, Venus-CBFb-SMMHC, uHTS | inhibition, % at 20 µM | Cerulean-Runt/Venus-CBFb-SMMHC FRET ratio 530/480, 1 h | 220,000 compounds, 0.74% hits | Runt-related transcription factor 1 (Homo sapiens) + Core-binding factor subunit beta …;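 active = mean inhibition across duplicate retests at 20 µM reaching about 50%, limit read from the data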;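 note: 0% = DMSO wells and 100% = wells with excess untagged CBFb-SMMHC; inhibitors lower the FRET ratio by blocking Runt binding to CBFb-SMMHC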
# Target sequence (Q01196 whole entry, looked up): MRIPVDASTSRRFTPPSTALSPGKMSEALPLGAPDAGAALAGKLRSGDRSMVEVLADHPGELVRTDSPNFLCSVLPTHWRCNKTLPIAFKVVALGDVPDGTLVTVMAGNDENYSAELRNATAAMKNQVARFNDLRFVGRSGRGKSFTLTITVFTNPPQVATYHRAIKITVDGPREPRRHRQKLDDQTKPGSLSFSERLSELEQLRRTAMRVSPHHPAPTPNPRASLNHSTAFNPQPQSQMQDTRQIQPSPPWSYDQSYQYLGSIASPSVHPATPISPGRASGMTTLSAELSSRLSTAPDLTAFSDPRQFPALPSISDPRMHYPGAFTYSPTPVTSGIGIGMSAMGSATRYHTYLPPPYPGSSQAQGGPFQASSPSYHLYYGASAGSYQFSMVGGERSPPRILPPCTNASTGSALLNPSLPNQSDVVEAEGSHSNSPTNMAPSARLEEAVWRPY
# Target sequence (Q13951 whole entry, looked up): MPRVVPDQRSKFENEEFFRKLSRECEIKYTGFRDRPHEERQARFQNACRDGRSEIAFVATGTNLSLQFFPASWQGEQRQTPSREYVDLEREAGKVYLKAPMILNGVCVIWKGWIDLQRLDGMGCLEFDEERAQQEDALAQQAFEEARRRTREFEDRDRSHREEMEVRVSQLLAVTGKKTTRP
# FAS-TE inh – FAS thioesterase domain inhibitors, primary screen, biochemical, fluorescence intensity, uHTS. 360,000 compounds, 0.67% hits. Fatty acid synthase (Homo sapiens), P49327. recombinant FAS-TE, OMFH fluorogenic substrate, fluorescence endpoint. inhibition, % at 15 µM;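 active = compounds whose normalised, plate-corrected inhibition of enzyme fluorescence in the single-dose primary screen is 50% or more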;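 note: 0% = DMSO with enzyme and 100% = substrate without enzyme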
# RanGTP-Imp inh – inhibitors of RanGTP-importin-beta interaction, primary screen, biochemical, FRET, CFP-Ran, YFP-importin-beta, homogeneous. Ran GTPase (GTP-bound) - importin-beta complex. cell-free CFP-Ran/YFP-importin-beta FRET ratio. inhibition, % (concentration not given with the values). 300,000 compounds, 1.1% hits;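 active = more than half of the replicate wells show a fall in the fluorescence ratio signal beyond about 16%, limit read from the data, passing the limit was not always enough; inconclusive = exactly half of the replicate wells pass the set limit; inactive = fewer than half of replicates pass the limit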;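 note: 0% = DMSO wells and 100% = Ran loaded with GDP instead of GTP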
# Runt-CBFb FRET – inhibitors of RUNX1 Runt–CBFb binding, primary screen, biochemical, FRET, Cerulean-Runt, Venus-CBFb, uHTS | Runt-related transcription factor 1 (Homo sapiens) + Core-binding factor subunit beta … | Cerulean-Runt/Venus-CBFb FRET ratio 530/480, 1 h | inhibition, % at 20 µM | 220,000 compounds, 0.46% hits | AID 1496, 2009;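 active = inhibition over about 50% at 20 µM in the single-dose screen, limit read from the data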;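 note: 0% = DMSO wells and 100% = excess unlabeled CBFb competitor control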
#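 Assay system: Cerulean-tagged RUNX1 Runt domain (FRET donor) fusion protein / Amount: 100 nM each of Venus-CBFb and Cerulean-Runt domain / Medium: Tris buffer pH 7.5 with salts and BSA / Also added: Venus-CBFb 100 nM / Schedule: 1 h complex formation plus 1 h compound treatment, room temperature / Signal: FRET fluorescence / Read-out: loss of energy transfer signal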
# Active calls of the source: *; i = inactive; ? = inconclusive; · = not tested or not shown.
SMILES,m-calpain inh,Runt-SMMHC FRET,FAS-TE inh,RanGTP-Imp inh,Runt-CBFb FRET
CCCn1c(=N)c(S(=O)(=O)c2ccc(F)cc2)cc2c(=O)n3cccc(C)c3nc21,·,·,26,144*,·
CC(C)c1ccc(CCNC(=O)CCNS(=O)(=O)c2ccc(Br)cc2)cc1,·,·,-2,·,·
CCSC1=C(C#N)C2(CCCCC2)C(C#N)C(=O)N1 (centres undefined),-8,1,-7,·,-4
COc1ccccc1-n1c([S-])c(C(=O)Nc2ccccc2C(F)(F)F)[n+]2ccc(C(=O)NCCO)cc12,69*,2,2,20*,6
COc1cccc(N2CC(=O)N(NC(=O)c3sc4nc(C)cc(C)c4c3N)CC2=O)c1,-312,2,7,16*,4
CS(=O)(=O)c1ccc(Cl)c(NC(=O)c2cc(=O)[nH]c3ccc(S(=O)(=O)N4CCOCC4)cc23)c1,·,·,-2,-2,·
O=C1C=C(Nc2ccc(O)cc2)C(=O)c2ccccc21,58*,-1,-6,-1,4
Cc1ccc(Cn2cccc(-c3nc4ccccc4s3)c2=O)cc1,i,134*,21,?,50
CCCN(C#N)c1nc(NCC)nc(NC(C)C)n1,52*,3,-2,-2,0
COc1ccc(-c2cc(=O)oc3cc(OC(=O)C4CCCCC4)ccc23)cc1,17,42,19,-3,26
COc1ccc(OCCNc2cc(N3CCOCC3)ccc2[N+](=O)[O-])cc1,93*,-6,38,-10,-10
N#Cc1c(N)n(CCNC(=O)c2cccs2)c2nc3ccccc3nc12,-416,58*,0,64*,105*
CCOCCCn1c(=NC(=O)c2cccnc2)c(C(=O)OCC)cc2c(=O)n3ccccc3nc21,-412,42,32,119*,65*
CCC(CO)(CO)N(CC(=O)Nc1ccc(OC)cc1)CC(=O)Nc1ccc(OC)cc1,·,·,0,28*,·
Cc1ccc(NC(=O)C2=C(O)c3sccc3N(C)S2(=O)=O)cc1,26,23,-4,1,5
Cc1c(CCC(=O)O)c(=O)oc2cc(O)ccc12,-443,75*,-4,3,33
COc1ccc(C(=O)N[C@H](C(=O)NCCc2ccc3c(c2)OCCO3)C(C)C)cc1,·,·,-1,·,·
CCN(C(=O)COC(=O)Cn1c(=O)oc2ccccc21)c1c(N)n(Cc2ccccc2)c(=O)[nH]c1=O,·,·,-8,·,·
CCOC(=O)N1CCN(c2nc(-c3ccccc3)c3cc(C)ccc3n2)CC1,·,·,16,18*,·
N#Cc1c(NC(=O)/C=C/C(=O)O)sc2c1CCN(Cc1ccccc1)C2,·,·,-30,141*,·
CNC(=S)NNC(=O)c1sccc1OCc1ccc(Cl)cc1Cl,3,-3,-3,-2,0
COc1ccc2c(c1)C(c1ccc(C)o1)=NNC(c1ccccc1)=N2,-5,-2,10,5,4
O=C(OCC(=O)N1CCCC1=O)c1cc2ccccc2o1,·,·,-2,·,·
CCOC(=O)c1ccc(NC(=O)Nc2ccc(F)cc2)cc1,-4,4,6,6,-1
CCCOc1ccc(OCCN2CCCC(C)C2)cc1 (centres undefined),50*,4,-9,?,-3
SMILES,m-calpain inh,Runt-SMMHC FRET,FAS-TE inh,RanGTP-Imp inh,Runt-CBFb FRET
COc1ccc(NC(=O)CN2C(=O)NC(c3ccccc3)(c3ccccc3)C2=O)cc1OC,·,·,11,31*,·
CNC[C@@H]1Oc2cc(Br)ccc2S(=O)(=O)N([C@@H](C)CO)C[C@H]1C,·,·,-1,·,·
CCc1ccc(N=Nc2ccc(O)c3[nH]cnc23)cc1,·,·,-1,·,·
C=CCn1c(Sc2nc(C)cs2)nc2c1c(=O)[nH]c(=O)n2C,53*,-1,-3,1,0
CCCCCCCCCCCCCCCC[n+]1ccc(C(N)=O)cc1,72*,-13,-133,·,-9
CCOc1ccc(S(=O)(=O)N(CC(=O)N2CCC(C(N)=O)CC2)c2ccc(F)cc2)cc1,·,·,-4,27*,·
Cc1ccccc1-n1nc2c(c1NC(=O)C(C)(C)C)CS(=O)(=O)C2,·,·,-4,0,·
COc1ccc(NC(=O)CSc2nc3ccccc3c(=O)n2Cc2cccs2)c(OC)c1,23,-4,·,-8,1
COc1cc(/C=C(/C#N)c2nc3ccccc3[nH]2)ccc1OC(=O)c1ccco1,-89,10,16,28*,5
CC(C)N1CCc2c(sc(NC(=O)c3ccc(S(=O)(=O)N4CCOCC4)cc3)c2C(N)=O)C1,-8,2,-11,49*,-5
N#C/C(=C\c1c[nH]c2ccccc12)C(N)=O,7,-1,-6,7,3
CCN1CCC2(CC1)C(C#N)=C(N)Oc1c2sc2nc(C)cc(C)c12,10,34,-6,28*,7
COc1ccc(-c2cc(C(=O)NCc3cn(C)nc3C)c3ccccc3n2)cc1OC,52*,3,-5,-1,-1
CC(C)(C)NS(=O)(=O)c1ccc(CCC(=O)N2CCOCC2)cc1,15,1,1,35*,2
N#C/C(C(N)=O)=c1/ccc2c(c1)N1C3=C(CCCC3)CC3CCCCC31N=2 (centres undefined),8,-4,·,?,5
CC(C)CCNC(=O)[C@H](CC(C)C)NC(=O)[C@H]1O[C@@H]1C(=O)O,100*,1,·,-1,-2
CCCCc1ccc(-c2csc(/C(C#N)=C\c3ccc(C)o3)n2)cc1,-13,-10,18,4,-3
COc1nc(-c2ccccc2)cc(-c2ccc3c(c2)OCO3)c1C#N,12,3,10,-1,1
COc1cccc(NC(=O)c2cc3c(=O)n4ccccc4nc3n(CC(C)C)c2=N)c1,-23,12,-7,5,2
CN1C(=O)c2cccc3c(S(=O)(=O)N(C)C)ccc1c23,·,·,-2,19*,·
COC(=O)c1c(NC(=O)COC(=O)c2ccc(Cl)nc2)sc(C)c1C,·,·,-5,-2,·
CCCCn1c(N)c(N(C)C(=O)c2ccc(-n3cccn3)cc2)c(=O)[nH]c1=O,·,·,-8,·,·
CCN(CC(=O)Nc1c(F)cccc1F)C(=O)C1CCCN(C(=O)c2ccc(Cl)cc2)C1 (centres undefined),·,·,-3,1,·
N#CCC(=O)N/N=C/c1cc(Br)ccc1OCc1cccc2ccccc12,·,·,9,-3,·

# Source: PubChem
